Assay results: PubChem BioAssay
Active and inactive are the calls of the source.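 Rule for the calls, unless noted: active = inhibition at or above 50% at 10 µM; inactive = inhibition below 50%.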

What was measured:
[1] = inhibitors of TNFa-induced NFkB p65 translocation, primary screen, imaging, HUVEC, MLSMR starter and 10KST1 sets (AID 438;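 active = inhibition above 20% together with a positive visual image hit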;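 note: compound added about 3h40 before a 20 min TNFalpha stimulation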;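 for inhibition: signal is the nuclear over cytoplasmic p65 intensity ratio per well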); settings: HUVEC TNFa-induced p65 nuclear translocation; cell count: measured here: nuclei count (cytotoxicity indicator), at 2.08 µM; inhibition: at 2 µM, stronger effect = higher value, 0% TNFa-plus-vehicle, 100% no-TNFa wells
[2] = inhibitors of mutant huntingtin aggregation, primary screen, imaging, exon1htt(103Q)mCFP cells, high-content imaging (AID 483;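 active = visual image review flags a hit and inhibition of aggregation exceeds 20%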;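 note: compound exposure lasted 3 days before fixation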;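 for nuclei count: percent of the per-plate median nuclei count of sample wells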); settings: exon1htt(103Q)mCFP cell line, aggregate imaging, at 2 µM; inhibition of aggregation: stronger effect = higher value; nuclei count: measured here: cell count, toxicity
[3] = inhibitors of E-selectin induction by TNFa, primary screen, imaging, HUVEC, immunofluorescence, MLSMR starter and 10KST1 sets (AID 487;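 active = visually confirmed hit in the image check and inhibition above 20%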;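 for inhibition: signal is fraction of cell area covered by stained E-selectin grains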;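 for nuclei count: 100% = median nuclei count of all wells on the same plate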); settings: HUVEC TNFalpha-induced E-selectin immunofluorescence imaging, at 2 µM; inhibition: stronger effect = higher value; nuclei count: measured here: cell number, toxicity
[4] = target: Voltage-gated potassium channel subunit beta-2 (Rattus norvegicus) (UniProt P62483); assay: KvBeta enzyme negative modulators, primary screen, biochemical, NADPH fluorescence (AID 622;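 active = fluorescence slope higher than the sample average by over 3 SD, cut at about -0.22 in these data, passing the limit was not always enough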;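 note: slope of raw intensity against log time taken from 70 to 1610 s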); settings: recombinant KvBeta, 4-cyanobenzaldehyde reduction, at 10 µM, stronger effect = higher value
Chain of Voltage-gated potassium channel subunit beta-2 (Rattus norvegicus) (P62483 whole entry, looked up): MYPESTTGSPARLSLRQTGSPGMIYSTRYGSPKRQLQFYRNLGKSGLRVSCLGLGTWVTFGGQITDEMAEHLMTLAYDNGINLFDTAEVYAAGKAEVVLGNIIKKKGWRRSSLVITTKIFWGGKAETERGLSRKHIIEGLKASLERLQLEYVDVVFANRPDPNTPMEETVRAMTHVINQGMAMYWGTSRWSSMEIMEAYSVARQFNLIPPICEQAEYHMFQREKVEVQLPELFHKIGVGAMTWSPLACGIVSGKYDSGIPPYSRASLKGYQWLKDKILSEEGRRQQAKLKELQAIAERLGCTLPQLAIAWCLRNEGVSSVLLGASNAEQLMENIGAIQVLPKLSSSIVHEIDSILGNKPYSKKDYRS

[5] = target: Voltage-gated potassium channel subunit beta-2 (Rattus norvegicus) (UniProt P62483); assay: KvBeta positive modulators, primary screen, biochemical, NADPH fluorescence (AID 623;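 active = NADPH fluorescence slope more negative than the mean of all samples by about 3 SD, 99.7% confidence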;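 note: fluorescence intensity change per second fitted from 20 to 320 s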); settings: Recombinant KvBeta, NADPH fluorescence decrease slope, 10 min; at 10 µM; stronger effect = lower value
[6] = target: Alpha-2C adrenergic receptor (Homo sapiens) (UniProt P18825); assay: modulators of alpha2C/GIRK thallium flux, primary screen, cell-based, HEK293 alpha2C/GIRK1/2 (AID 624;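 active = fluorescence slope after compound addition differing from the mean of all screened samples at 99.7% confidence, in either direction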;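 note: slope of fluorescence ratio to pre-addition baseline per second over 15 to 24 s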); settings: thallium flux BTC fluorescence, at 10 µM, actives lie on both sides
Chain of Alpha-2C adrenergic receptor (Homo sapiens) (P18825 whole entry, looked up): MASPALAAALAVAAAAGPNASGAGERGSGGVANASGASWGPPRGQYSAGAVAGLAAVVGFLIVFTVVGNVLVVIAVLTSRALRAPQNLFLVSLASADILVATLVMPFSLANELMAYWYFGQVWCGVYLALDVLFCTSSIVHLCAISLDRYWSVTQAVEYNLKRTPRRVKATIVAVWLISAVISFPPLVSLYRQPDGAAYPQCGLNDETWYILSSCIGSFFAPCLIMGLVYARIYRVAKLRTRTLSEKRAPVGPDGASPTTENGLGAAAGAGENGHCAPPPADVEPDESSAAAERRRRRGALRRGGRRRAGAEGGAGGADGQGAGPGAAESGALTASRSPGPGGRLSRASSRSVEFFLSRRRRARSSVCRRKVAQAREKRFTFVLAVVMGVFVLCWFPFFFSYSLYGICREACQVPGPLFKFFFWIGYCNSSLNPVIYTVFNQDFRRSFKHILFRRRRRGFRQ

[7] = inhibitors of larval lipid processing in zebrafish, primary screen, whole organism, PED6 fluorescence, gall bladder and intestine (AID 686;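 active = a full or partial loss of lipid-probe fluorescence in the fish gall bladder, intestine or both, judged by eye; inactive = no fluorescence loss, or compound toxic to the fish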;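 note: larvae 5 to 7 days old with five fish per well; signal comes from phospholipase A2 cleavage of quenched PED6 carried via bile; overnight exposure to compound and PED6 before scoring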); settings: Zebrafish larvae PED6 lipid processing, fluorescence scoring; screened at 20 µM (by protocol)
In short: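 Test system – live zebrafish larvae aged 5-7 days, whole organism · Buffer or medium – E3 fish medium · Reagent – quenched phospholipase substrate PED6, 100 nM final, ingested by larvae · Doses – 20 µM single dose · Incubation – overnight compound and PED6 incubation · Technique – visual fluorescence microscopy scoring of gall bladder, gut · Read-out basis – visual per-well fluorescence inhibition score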

[8] = inhibitors of Sendai virus-induced IRF3 signaling, primary screen, TLR/RLR signaling modifier project, cell-based, Sendai virus stimulus, luciferase, 10K MLSCN set (AID 602276); settings: HEK293 RL24 IRF3 luciferase reporter, at 10 µM, stronger effect = higher value;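 note: firefly luciferase from ISG56 promoter only with Renilla not read in this screen; 0% = Sendai virus plus DMSO and 100% = medium plus DMSO without virus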
[9] = inhibitors of poly I:C-induced TLR3 signaling, primary screen, cell-based, poly I:C stimulus, luciferase, 10K MLSCN set (AID 602277;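 active = inhibition of the reporter signal at or above 50%; inactive = inhibition below 50%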); settings: HEK293-TLR3 RL24 IRF3 luciferase reporter, at 10 µM, stronger effect = higher value

Row | SMILES | cell count [1] | inhibition [1] | inhibition of aggregation [2] | nuclei count [2] [%] | inhibition [3] | nuclei count [3] [%] | fluorescence slope [4] | NADPH fluorescence slope [5] | slope [6] | outcome [7] | inhibition [8] | inhibition [9]
1 | Cc1onc(-c2c(F)cccc2Cl)c1C(=O)Nc1nc2c(s1)CCCC2 | 250 | 5.1% (inactive) | 14.6% (inactive) | 101 | 38.1% (inactive) | 77.9 | -0.467 (inactive) | -9.4e-06 (inactive) | 0.00615 (inactive) | inactive | -235% (inactive) | 99.1% (active)
2 | CC(=O)Nc1c(O)n(C)c2ccccc12 | 638 | -24.1% (inactive) | 4.1% (inactive) | 104 | 25.2% (inactive) | 100 | -0.445 (inactive) | 3.6e-05 (inactive) | 0.00514 (inactive) | inactive | -8.37% (inactive) | 2.01% (inactive)
3 | CC(C)C(CO)NC(=O)CC(=O)NC(CO)C(C)C (stereo not given) | 627 | -5.6% (inactive) | 4.9% (inactive) | 82.3 | 48.7% (inactive) | 35.5 | -0.392 (inactive) | -5.1e-05 (inactive) | 0.00488 (inactive) | inactive | 9.94% (inactive) | 12.2% (inactive)
4 | CCNc1ccc(S(=O)(=O)C(F)(F)F)cc1NC(=O)C12CCC(CC1)C2 | 380 | 2.5% (inactive) | -4.3% (inactive) | 108 | -30.6% (inactive) | 101 | -0.481 (inactive) | -3.1e-05 (inactive) | 0.0047 (inactive) | inactive | -90% (inactive) | 99.7% (active)
5 | COCc1nnc(SCC(=O)NC(C)c2ccccc2)n1-c1ccccc1 (stereo not given) | 308 | -1.1% (inactive) | 5.8% (inactive) | 94.3 | -18.5% (inactive) | 101 | -0.434 (inactive) | -3.6e-05 (inactive) | 0.00455 (inactive) | inactive | 14.7% (inactive) | 14.9% (inactive)
6 | COC(=O)c1ccccc1NC(=O)CN1CCC(n2nnc3cc(F)ccc32)CC1 | 488 | 6% (inactive) | -5.5% (inactive) | 103 | 35% (inactive) | 91.3 | -0.453 (inactive) | -4.1e-05 (inactive) | 0.00532 (inactive) | inactive | 15.8% (inactive) | 25.9% (inactive)
7 | CCOc1nc(-c2ccccc2O)nc2ccccc12 | 716 | -3.1% (inactive) | -11.6% (inactive) | 104 | -148% (inactive) | 116 | -0.437 (inactive) | -2.5e-05 (inactive) | 0.00628 (inactive) | inactive | 6.19% (inactive) | 9.49% (inactive)
8 | COc1ccccc1NC(=O)CSc1nnc(Cn2nnc(-c3ccccc3)n2)n1-c1ccccc1 | 644 | -12.5% (inactive) | 5.6% (inactive) | 104 | -50.5% (inactive) | 119 | -0.452 (inactive) | -5.2e-05 (inactive) | 0.00589 (inactive) | inactive | 19.9% (inactive) | 14.5% (inactive)
9 | Cc1occc1C(=O)Nc1ccc(S(=O)(=O)N2CCN(C)CC2)cc1 | 318 | 1% (inactive) | -23.8% (inactive) | 95.5 | -42.1% (inactive) | 107 | -0.44 (inactive) | -1.3e-05 (inactive) | 0.00548 (inactive) | inactive | 15.9% (inactive) | 16.1% (inactive)
10 | Cc1csc(NC(=O)Nc2cccc(Cl)c2)n1 | 506 | 1.8% (inactive) | -3.3% (inactive) | 97.5 | -98.3% (inactive) | 113 | -0.373 (inactive) | -3.7e-05 (inactive) | 0.00525 (inactive) | active; weak signal in gallbladder only | -37.7% (inactive) | -119% (inactive)
11 | COc1ccc(CN(C(=O)CN2C(=O)COc3ccccc32)C2CCCC2)c(OC)c1 | 658 | -3.5% (inactive) | -4.6% (inactive) | 102 | 4.9% (inactive) | 104 | -0.435 (inactive) | -6.2e-05 (inactive) | 0.00491 (inactive) | inactive | 21.9% (inactive) | 26.4% (inactive)
12 | COc1cc(S(=O)(=O)NC2CCCCC2C)ccc1Cl (stereo not given) | 691 | 4.8% (inactive) | -2% (inactive) | 114 | -69.9% (inactive) | 106 | -0.411 (inactive) | 2.4e-05 (inactive) | 0.00366 (inactive) | inactive | -3.61% (inactive) | -3.48% (inactive)
13 | COC(=O)c1ccccc1NC(=O)C12CCC(C)(C(=O)O1)C2(C)C (stereo not given) | 358 | 1.7% (inactive) | -12.1% (inactive) | 106 | 29.1% (inactive) | 92.7 | -0.433 (inactive) | -4.4e-05 (inactive) | 0.00406 (inactive) | inactive | 20.2% (inactive) | 22.6% (inactive)
14 | O=C(CN1CCC(n2nnc3ccccc32)CC1)Nc1ccc2c(c1)CCC2 | 643 | -9.3% (inactive) | 4.8% (inactive) | 96.4 | -27% (inactive) | 107 | -0.42 (inactive) | -4.8e-05 (inactive) | 0.00413 (inactive) | inactive | 16% (inactive) | 19% (inactive)
15 | CN(C)c1ccc(NC(=O)Nc2cccc(Cl)c2)cc1 | 387 | 2.3% (inactive) | 1.1% (inactive) | 106 | -10% (inactive) | 109 | -0.436 (inactive) | -3.6e-05 (inactive) | 0.00643 (inactive) | inactive | -43.6% (inactive) | -104% (inactive)
16 | CCN(CC)C(=O)C1CCN(CC2CC=CCC2)CC1 (stereo not given) | 377 | -8.2% (inactive) | 12.3% (inactive) | 110 | -22.3% (inactive) | 76.6 | -0.361 (inactive) | 2.7e-06 (inactive) | 0.00638 (inactive) | inactive | -1.94% (inactive) | 9.42% (inactive)
17 | CC(=O)N1CCc2cc(S(=O)(=O)NCCC(=O)Nc3cc(C)cc(C)c3)ccc21 | 611 | -11.5% (inactive) | 15.1% (inactive) | 97.8 | 25.9% (inactive) | 98 | -0.399 (inactive) | -8.9e-05 (inactive) | 0.00432 (inactive) | inactive | 12.9% (inactive) | 12.5% (inactive)
18 | CC1Oc2ccccc2N(CC(=O)NCc2cccs2)C1=O (stereo not given) | 787 | 1.6% (inactive) | 2.2% (inactive) | 91.4 | -146% (inactive) | 120 | -0.448 (inactive) | -6e-05 (inactive) | 0.00433 (inactive) | active; weak signal in gallbladder only | -0.51% (inactive) | -12.6% (inactive)
19 | O=C(Nc1cccc(OCC(=O)N2CCOCC2)c1)C1CCCCC1 | 428 | 4.9% (inactive) | 5.7% (inactive) | 95.1 | -22.9% (inactive) | 94.2 | -0.471 (inactive) | -5.6e-05 (inactive) | 0.0056 (inactive) | inactive | 11.4% (inactive) | 12.7% (inactive)
20 | Cc1cc(C(=O)CSc2nnc(-c3ccccc3)n2C)c(C)n1C | 403 | 4.4% (inactive) | 3.6% (inactive) | 88.2 | -5.3% (inactive) | 107 | -0.477 (inactive) | -5.5e-05 (inactive) | 0.00512 (inactive) | inactive | -0.894% (inactive) | 78.4% (active)
21 | COCCn1nnnc1SCC(=O)N1CCCCC1 | 344 | 1.6% (inactive) | 4.1% (inactive) | 102 | 6.2% (inactive) | 121 | -0.49 (inactive) | -9.6e-06 (inactive) | 0.00458 (inactive) | inactive | 17.3% (inactive) | 14% (inactive)
22 | COc1cccc(NC(=O)N2CCCC2C(=O)Nc2ccc3c(c2)OCO3)c1 (stereo not given) | 649 | 5.8% (inactive) | -11.8% (inactive) | 57.5 | -117% (inactive) | 106 | -0.351 (inactive) | -6.1e-05 (inactive) | 0.00477 (inactive) | inactive | 13.7% (inactive) | 18.8% (inactive)
23 | c1ccc2c(SCc3cn4cccnc4n3)ncnc2c1 | 553 | -14.3% (inactive) | 0.5% (inactive) | 109 | 6.3% (inactive) | 93.9 | -0.341 (inactive) | -5.7e-05 (inactive) | 0.00553 (inactive) | inactive | 3.66% (inactive) | -0.28% (inactive)
24 | COCC(=O)n1nc(NCc2ccc(OC)cc2)nc1NCc1ccc(OC)cc1 | 614 | 2% (inactive) | -19.7% (inactive) | 101 | -25.2% (inactive) | 96.2 | -0.377 (inactive) | -6e-05 (inactive) | 0.00518 (inactive) | inactive | 10.6% (inactive) | 8.87% (inactive)
25 | CCOc1nc(NCCC2=CCCCC2)nc(N2CCOCC2)n1 | 450 | 2.7% (inactive) | 6.3% (inactive) | 84 | -23.8% (inactive) | 96.5 | -0.364 (inactive) | -5.8e-05 (inactive) | 0.00441 (inactive) | inactive | 10.2% (inactive) | 5.8% (inactive)
